20 molecules from ChEMBL document CHEMBL1129494, “Structure-based design of lipophilic quinazoline inhibitors of thymidylate synthase” (J Med Chem, 1996) can be followed below.

The test system of test [1] is L1210. Briefly: Inhibition of L1210 (murine leukemia) cell growth in vitro. Also on record: concentration or dose not given beside the values. It is filed as functional, Mus musculus. The procedure, abridged: (§1)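 Murine L1210 leukemia cells seeded at 1000 cells/well in RPMI-1640 containing 5% fetal calf serum and 0.5% DMSO, exposed to nine 2-fold serial dilutions for 3 days. Growth was read by MTT (4 h), with formazan dissolved in DMSO and measured spectrophotometrically. IC50 comes from semilog concentration plots of the mean of four assessments per dilution versus control growth.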

Test [2] has as its target Thymidylate synthase (Homo sapiens) (UniProt P04818).
The target in test [3] is Thymidylate synthase (Escherichia coli) (UniProt C3SWJ7).
Chain of Thymidylate synthase (Escherichia coli) (C3SWJ7 1-264): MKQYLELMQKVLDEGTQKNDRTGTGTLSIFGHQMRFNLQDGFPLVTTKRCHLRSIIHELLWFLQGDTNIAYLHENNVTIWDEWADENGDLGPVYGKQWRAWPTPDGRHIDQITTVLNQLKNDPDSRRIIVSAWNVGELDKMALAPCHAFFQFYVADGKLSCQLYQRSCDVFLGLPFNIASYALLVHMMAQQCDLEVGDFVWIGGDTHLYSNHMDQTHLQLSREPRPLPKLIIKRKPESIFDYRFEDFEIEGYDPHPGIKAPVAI
In test [4] the test system is CCRF-CEM. The experiment in a line: Activity for growth inhibition in tissue culture of human leukemias (CCRF-CEM). value in parenthesis indicates % inhibition. The format is functional, cell-based.
Test [5] concerns GC3/MTK-. The experiment in a line: Inhibition of GC3/M TK- (human adenocarcinoma) cell growth in vitro. The format is functional, cell-based. In a few lines: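 Thymidine kinase-deficient human adenocarcinoma GC3/M TK- cells seeded at 10 000 cells/well in RPMI-1640 with 10% fetal calf serum and 0.5% DMSO. Compound given as nine 2-fold serial dilutions over a 5 day incubation, then 4 h MTT and spectrophotometric formazan read after DMSO dissolution. IC50 from semilog plots of the mean of four growth assessments relative to control cultures.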

Test [6] concerns L1210. Briefly: Inhibition of murine L1210 cell line tissue culture growth. The format is functional, cell-based. The conditions noted are these: Mus musculus. The procedure, abridged: as §1
Test [7] deals with Thymidylate synthase (Escherichia coli) (UniProt C3SWJ7). The source holds these as a separate data set.
Test [8] deals with CCRF-CEM. The experiment in a line: (§2) Inhibition of CCRF-CEM (human leukemia) cell growth in vitro. Also on record: concentration or dose not given beside the values. It is filed as functional. The procedure, abridged:
(§3)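 MTT colorimetric growth assay (modified Mosmann) in CCRF-CEM human leukemia cells seeded at 10 000 cells/well in RPMI-1640 with 5% fetal calf serum and 0.5% DMSO. Nine 2-fold serial dilutions of compound, 5 day incubation, then 4 h MTT and formazan dissolved in DMSO for spectrophotometric reading. IC50 taken from semilog plots of the mean of four growth assessments per dilution relative to control cultures.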

Test [9] deals with Thymidylate synthase (Homo sapiens) (UniProt P04818). The source holds these as a separate data set.
Chain of Thymidylate synthase (Homo sapiens) (P04818 2-313 limits assumed): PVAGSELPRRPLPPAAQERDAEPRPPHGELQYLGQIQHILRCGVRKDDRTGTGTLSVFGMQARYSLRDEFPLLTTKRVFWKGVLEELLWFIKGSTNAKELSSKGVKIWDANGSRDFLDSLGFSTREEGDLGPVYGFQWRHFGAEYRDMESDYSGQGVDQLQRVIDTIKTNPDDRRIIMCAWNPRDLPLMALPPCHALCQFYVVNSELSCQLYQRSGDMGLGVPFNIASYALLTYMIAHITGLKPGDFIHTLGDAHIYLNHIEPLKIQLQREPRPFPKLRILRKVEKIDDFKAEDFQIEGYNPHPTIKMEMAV
Test [10] relates to GC3/MTK-. Briefly: Activity for growth inhibition in tissue culture of thymidine kinase-deficient human adenocarcinoma cell line (GC3/M TK-)value in parenthesis indicates % inhibition. It is filed as functional, cell-based.
Test [11] deals with GC3/MTK-. Briefly: Inhibitory activity of compound against growth of thymidine kinase-deficient human adenocarcinoma cell line (GC3/M TK-) in tissue culture. It is filed as functional. The arrangement: concentration or dose not given beside the values. The procedure, abridged:
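MTT colorimetric growth assay in the thymidine kinase-deficient human adenocarcinoma line. Seeded at 10 000 cells/well in RPMI-1640 with 10% fetal calf serum and 0.5% DMSO. Nine 2-fold serial dilutions of compound, 5 day incubation, then 4 h MTT. Formazan dissolved in DMSO and read spectrophotometrically. IC50 taken from semilog plots of the mean of four growth assessments per dilution, relative to control cultures.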

In test [12] the test system is CCRF-CEM. The test is described as §2. The format is functional, cell-based. In a few lines: as §3

For the molecule `C#CCN(Cc1ccc2nc(C)nc(O)c2c1)c1cccc(C(C)O)c1` (stereo unspecified), the Inhibition in the test on L1210 [1] turned out to be 35%; with CCRF-CEM [8] it was 33%. The results for the Kii in test [2] and in test [7] were 3.6 µM and 8.3 µM, respectively. Besides, the Kis in test [3] came to 2.4 µM; in test [9] it was 1.7 µM. The IC50 is above 49 µM in the test on CCRF-CEM [4], 49 µM in the test with GC3/MTK- [5] and above 49 µM in the test with L1210 [6].
In the case of `C#CCN(Cc1ccc2nc(C)nc(O)c2c1)c1ccc(S(=O)(=O)N2CCNCC2)cc1`, the figures for the half-maximal inhibitory concentration (IC50) with GC3/MTK- [10], in the test on L1210 [6] and in the test on CCRF-CEM [12] were above 50 µM, above 50 µM and 48 µM, respectively. Moreover, the Inhibition with GC3/MTK- [11] and in the test with L1210 [1] was 47% in each case. In addition, the Kii in [2] stood at 0.071 µM; in test [7] it was 0.28 µM. Besides, the values for the Kis in [3] and in [9] were 0.1 µM and 0.063 µM, respectively.
On to `C#CCN(Cc1ccc2nc(C)nc(O)c2c1)c1ccc(S(N)(=O)=O)cc1`, for which the Kii was 0.084 µM in test [2] and 0.41 µM in [7]. Besides, the results for the Kis in test [3] and in [9] were 0.1 µM and 0.064 µM, respectively. For the same molecule, the IC50 with GC3/MTK- [5] was above 26 µM; with L1210 [6], 20 µM; with CCRF-CEM [12], above 26 µM.
In the test with GC3/MTK- [11], `C#CCN(Cc1ccc2nc(C)nc(O)c2c1)c1ccc(S(=O)(=O)NCC(=O)O)c(C(F)(F)F)c1` had an Inhibition of 28%. Further, the Kii in test [2] is 0.019 µM; in [7] it was 0.015 µM. For the same molecule, the Kis in test [3] was found to be 0.0059 µM; in test [9], 0.0096 µM. The figures for the IC50 with CCRF-CEM [4], in the test on GC3/MTK- [5] and in the test with L1210 [6] were above 77 µM, above 77 µM and above 75 µM, respectively.
In the case of `CCN(Cc1ccc2nc(C)nc(O)c2c1)c1ccc(C(=O)C(F)(F)F)cc1`, the Inhibition with GC3/MTK- [11] and with CCRF-CEM [8] was 10% each time. The Kii was 0.49 µM in test [2] and 1 µM in test [7]. The Kis in [3] was 0.18 µM; in test [9], 0.13 µM. Also, the IC50 in the test with GC3/MTK- [5] was above 4 µM; in the test on L1210 [6] it was 3.4 µM; with CCRF-CEM [12], above 4 µM.
For `C#CCN(Cc1ccc2nc(C)nc(O)c2c1)c1ccc([S+]([O-])c2ccccc2)cc1` (stereo unspecified), the Kii in [2] was determined as 0.11 µM; in test [7] it was 0.55 µM. Besides, the values for the Kis in [3] and in [9] were 0.16 µM and 0.061 µM, respectively. Further, the IC50 in the test with GC3/MTK- [5] was found to be 3.9 µM; in the test with L1210 [6] it was 1.7 µM; with CCRF-CEM [12], 4.5 µM.
`Cc1nc(O)c2cc(CNc3ccc(S(=O)(=O)c4ccccc4)cc3)ccc2n1`: the Inhibition in the test with GC3/MTK- [11] was 10%; in the test with L1210 [1], 40%; in the test on CCRF-CEM [8] it was 33%. Further, the Kii in [2] worked out at 2.2 µM; in test [7], 17 µM. Also, the Kis in test [3] came to 2 µM; in [9] it was 1 µM. Also, the IC50 in the test with GC3/MTK- [5], in the test with L1210 [6] and in the test on CCRF-CEM [12] was above 14.7 µM in each case.
As for `C#CCN(Cc1ccc2nc(C)nc(O)c2c1)c1ccc(S(=O)(=O)N2CCOCC2)cc1`, the Kii in [2] came to 0.091 µM; in test [7], 0.15 µM. The Kis amounted to 0.039 µM in [3] and 0.045 µM in [9]. Further, the IC50 was 5.2 µM in the test with GC3/MTK- [5], 3.1 µM in the test with L1210 [6] and 4.5 µM with CCRF-CEM [12].
On to `C#CCN(Cc1ccc2nc(C)nc(O)c2c1)c1ccc(S(=O)(=O)c2ccccc2)cc1`, for which the IC50 in the test on GC3/MTK- [5] came to 1.76 µM; in the test with L1210 [6], 0.86 µM; in the test with CCRF-CEM [12], 1.44 µM.
In the case of `CCN(Cc1ccc2nc(C)nc(O)c2c1)c1ccc(S(=O)(=O)c2ccccc2)cc1`, the Kii in [2] was 0.13 µM; in [7], 0.24 µM. Further, the Kis in test [3] stood at 0.077 µM; in test [9], 0.034 µM. In addition, the figures for the IC50 with GC3/MTK- [5], in the test on L1210 [6] and in the test on CCRF-CEM [12] were 2.6 µM, 0.66 µM and 2.7 µM, respectively.
Consider `C#CCN(Cc1ccc2nc(C)nc(O)c2c1)c1ccc([N+](=O)[O-])cc1`, for which the figures for the Kii in [2] and in test [7] were 0.098 µM and 0.17 µM, respectively. Moreover, the Kis in test [3] turned out to be 0.068 µM; in [9], 0.056 µM. Further, the IC50 was above 4.8 µM with GC3/MTK- [5], 4.7 µM in the test on L1210 [6] and above 4.8 µM in the test on CCRF-CEM [12]. Further, the Inhibition in the test with CCRF-CEM [8] stood at 8%.
For the molecule `C#CCN(Cc1ccc2[nH]c(N)nc(=O)c2c1)c1ccc(C(=O)NC(CCC(=O)O)C(=O)O)cc1` (stereo unspecified), the IC50 came out at 2.13 µM in the test with GC3/MTK- [5] and 1.57 µM in the test with L1210 [6].
The molecule `C#CCN(Cc1ccc2nc(C)nc(O)c2c1)c1ccc(C#N)c(C(F)(F)F)c1` returned an Inhibition in the test on L1210 [1] above 15%. Further, the Kii in test [2] was 0.14 µM; in [7], 0.047 µM. Besides, the values for the Kis in [3] and in [9] were 0.015 µM and 0.081 µM, respectively. The IC50 with L1210 [6] is above 2.8 µM.
For `C#CCN(Cc1ccc2nc(C)nc(O)c2c1)c1ccc(C(=O)c2ccccc2)cc1`, the Kii was determined as 0.16 µM in test [2] and 0.47 µM in test [7]. For the same molecule, the Kis in test [3] was found to be 0.094 µM; in test [9] it was 0.11 µM. Besides, the IC50 with GC3/MTK- [5] is 6.2 µM; in the test with L1210 [6] it was 7.7 µM; in the test on CCRF-CEM [12] it was above 7.7 µM. In addition, the Inhibition in the test with CCRF-CEM [8] is listed as 40%.
On to `Cc1nc(O)c2cc(CN(C)c3ccc(Cc4ccccc4)cc3)ccc2n1`, for which the results for the IC50 in the test on GC3/MTK- [10], with L1210 [6] and in the test with CCRF-CEM [12] were above 5 µM, 2.8 µM and 3.4 µM, respectively. For the same molecule, the Kii in [2] and in [7] was above 1 µM in each case. The Kis in test [3] and in test [9] was above 1 µM each time.
Consider `C#CCN(Cc1ccc2nc(C)nc(O)c2c1)c1cccc(I)c1`, for which the figures for the Inhibition with GC3/MTK- [11] and with CCRF-CEM [8] were 35% and 10%, respectively. In addition, the values for the Kii in test [2] and in test [7] were 0.44 µM and 1.4 µM, respectively. Also, the Kis in [3] was determined as 0.33 µM; in test [9], 0.16 µM. Moreover, the concentration for half-maximal inhibition (IC50) in the test with CCRF-CEM [4], with GC3/MTK- [5] and in the test on L1210 [6] was above 5.3 µM each time.
`C#CCN(Cc1ccc2nc(C)nc(S)c2c1)c1cccc(C(F)(F)F)c1`: the IC50 in the test on GC3/MTK- [10], with L1210 [6] and with CCRF-CEM [12] was above 5.6 µM throughout. The Kii turned out to be 2.3 µM in test [2] and 0.36 µM in [7]. Besides, the values for the Kis in [3] and in [9] were 0.18 µM and 1.3 µM, respectively. Also, the Inhibition in the test with CCRF-CEM [8] is 30%.
Take `C#CCN(Cc1ccc2nc(C)nc(O)c2c1)c1cccc(Br)c1`: the Kii was found to be 0.84 µM in [2] and 3.3 µM in test [7]. Moreover, the Kis in [3] came out at 0.92 µM; in test [9] it was 0.65 µM. The IC50 is 5.3 µM in the test with GC3/MTK- [5], 1.8 µM in the test with L1210 [6] and above 5.7 µM in the test on CCRF-CEM [12]. In addition, the Inhibition in the test on CCRF-CEM [8] is 20%.
In the case of `C#CCN(Cc1ccc2nc(C)nc(O)c2c1)c1cccc(C#C)c1`, the results for the Inhibition with L1210 [1] and with CCRF-CEM [8] were 5% and 15%, respectively. In addition, the Kii was found to be 0.68 µM in test [2] and 2.7 µM in test [7]. The Kis was determined as 0.86 µM in test [3] and 0.41 µM in test [9]. In addition, the IC50 in the test on CCRF-CEM [4] and in the test on L1210 [6] was above 2.4 µM throughout.
`C#CCN(Cc1ccc2nc(C)nc(O)c2c1)c1ccc([N+](=O)[O-])c(C(F)(F)F)c1`: the Kii turned out to be 0.15 µM in [2] and 0.073 µM in [7]. Further, the Kis was 0.038 µM in [3] and 0.074 µM in [9]. The 50% inhibitory concentration (IC50) in the test on L1210 [6] was 5 µM; in the test with CCRF-CEM [12], 10.5 µM.
